Activity calls are given as the source filed them. The rule behind the calls is not given here.
What was measured:
MDA-MB-231 [1] = assay: Antiproliferative activity against human MDA-MB-231 cells at 5 to 50 uM after 24 hrs by MTT assay; assay type: functional, cell-based
How it was run: (§1)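 After 3-4 passages in RPMI 1640 with 10% FBS, cells were seeded at 8 × 10^3 per well and left to attach for 24 h. Medium was then replaced with serum-free RPMI containing compound at 50, 20, 10 or 5 µM. Viability was read by MTT conversion to formazan, and cell number was taken from a standard curve of plated cells, with cells kept in exponential growth.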

PC-3 [2] = assay: Antiproliferative activity against human PC3 cells at 5 to 50 uM after 24 hrs by MTT assay; assay type: functional, cell-based; how it was run: as §1
MDA-MB-231 [3] = assay: Antimigratory activity against human MDA-MB-231 cells at 50 uM after 24 hrs by wound healing assay; assay type: functional, cell-based
How it was run: (§2)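 Cells grown to >90% confluent monolayer in RPMI 1640 with 10% FBS, glutamine, penicillin/streptomycin at 37 °C, 5% CO2, then scratched with a sterile 200 µL pipette tip. Compounds added in DMSO, in triplicate; PMH 200 µM positive control, DMSO vehicle control. After 24 h serum-starved incubation, cells were fixed and Diff Quick stained. Migrated cells counted in ≥3 random 400× fields, reported as mean ± SEM.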

PC-3 [4] = assay: Antimigratory activity against human PC3 cells at 50 uM after 24 hrs by wound healing assay; assay type: functional, cell-based; how it was run: as §2
PC-3 [5] = assay: Antimigratory activity against human PC3 cells after 24 hrs by wound healing assay; assay type: functional, cell-based; conditions: PC-3, 24 h; how it was run: as §2
PC-3 [6] = assay: Antimigratory activity against human PC3 cells at 200 uM after 24 hrs by wound healing assay; assay type: functional, cell-based; how it was run: as §2
MDA-MB-231 [7] = assay: Antimigratory activity against human MDA-MB-231 cells at 200 uM after 24 hrs by wound healing assay; assay type: functional, cell-based; how it was run: as §2
[8] = tested on: MDA-MB-231 (Homo sapiens); assay: Antimigratory activity against human MDA-MB-231 cells at 5 to 30 uM after 24 hrs by wound healing assay
MDA-MB-231 [9] = assay: Antimigratory activity against human MDA-MB-231 cells at 5 to 30 uM after 24 hrs by wound healing assay; assay type: functional, cell-based; how it was run: as §2
MDA-MB-231 [10] = assay: Antiproliferative activity against human MDA-MB-231 cells after 24 hrs by MTT assay; assay type: functional, cell-based; conditions: MDA-MB-231, 24 h; how it was run: as §1
MDA-MB-231 [11] = assay: Antimigratory activity against human MDA-MB-231 cells after 24 hrs by wound healing assay; assay type: functional, cell-based; conditions: MDA-MB-231, 24 h; how it was run: as §2

Compound	Activity (MDA-MB-231 [1])	Activity (PC-3 [2])	Activity (MDA-MB-231 [3])	Activity (PC-3 [4])	further results
C=C1CC/C=C(\C)CCC2=C(C)C(=O)O[C@H]2/C=C(\C)CCC1=O	inactive	inactive	–	–	–
CCCO[C@H]1CC/C(C)=C/[C@@H]2OC(=O)C(C)=C2CC/C(C)=C/CC[C@]1(C)O	inactive	inactive	Active	Active	–
C=CCNC(=O)N(CC=C)C(=O)N(CC=C)C(=O)O[C@H]1CC/C(C)=C/[C@@H]2OC(=O)C(C)=C2CC/C(C)=C/CCC1=C	inactive	inactive	Active	Active	IC50 (PC-3 [5]): 24.3 µM
CO[C@H]1CC/C(C)=C/[C@@H]2OC(=O)C(C)=C2CC/C(C)=C/CC[C@]1(C)O	inactive	inactive	–	–	–
C=C1CC/C=C(\C)CCC2=C(C)C(=O)O[C@H]2/C=C(\C)CC[C@@H]1OC(=O)NCCCCC	inactive	inactive	Active	–	–
C=C1CC/C=C(\C)CCC2=C(C)C(=O)O[C@H]2/C=C(\C)CC[C@@H]1OC(=O)NCCCCl	inactive	inactive	–	–	–
O=C1NC(=O)/C(=C/c2ccc(O)cc2)N1	–	–	–	–	Activity (PC-3 [6]): Active; Activity (MDA-MB-231 [7]): Active
C=C1CC/C=C(\C)CCC2=C(C)C(=O)O[C@H]2/C=C(\C)CC[C@@H]1O	inactive	inactive	Active	–	–
CCCCO[C@H]1CC/C(C)=C/[C@@H]2OC(=O)C(C)=C2CC/C(C)=C/CC[C@]1(C)O	–	inactive	–	–	Activity [8]: inactive; Activity (MDA-MB-231 [9]): inactive; IC50 (MDA-MB-231 [10]): 20 µM; IC50 (MDA-MB-231 [11]): 30 µM
CC1=C2CC/C(C)=C/CC[C@]3(C)O[C@H]3CC/C(C)=C\[C@H]2OC1	inactive	inactive	–	Active	–
C=C1CC/C=C(\C)CCC2=C(C)C(=O)O[C@H]2/C=C(\C)CC[C@@H]1OC(=O)Nc1ccccc1	inactive	inactive	Active	Active	IC50 (PC-3 [5]): 16.3 µM
CC1=C2CC/C(C)=C/CC[C@]3(C)O[C@H]3CC/C(C)=C/[C@@H]2OC1	inactive	inactive	Active	–	–
C=C1CC/C=C(\C)CCC2=C(C)C(=O)O[C@H]2/C=C(\C)CC[C@@H]1OC(=O)NC1CCCCC1	–	inactive	–	Active	Activity [8]: Active; Activity (MDA-MB-231 [9]): Active; IC50 (MDA-MB-231 [10]): 45 µM; IC50 (PC-3 [5]): 15.5 µM; IC50 (MDA-MB-231 [11]): 17.2 µM
CC1=C2CC/C(C)=C/CC[C@]3(C)O[C@H]3CC/C(C)=C/[C@@H]2OC1=O	inactive	inactive	–	–	–
C=C1CC/C=C(\C)CCC2=C(C)C(=O)O[C@H]2/C=C(\C)CC[C@@H]1OC(=O)NCCCC	–	inactive	–	Active	Activity [8]: Active; Activity (MDA-MB-231 [9]): Active; IC50 (MDA-MB-231 [10]): 7 µM; IC50 (MDA-MB-231 [11]): 4.83 µM
CC1=C2CC/C(C)=C/CC[C@](C)(O)[C@@H](O)CC/C(C)=C/[C@@H]2OC1=O	inactive	inactive	Active	–	–
